Laboratory results: publication PMC7888481 (Journal of natural products, 2020)
Entries after “also recorded” stand apart in the source; their conditions may differ.

Experiments:
[1] = test system: Human FAAH; settings: read-out: Human FAAH IC50; literature values ref 27; cited from earlier work
[2] = Pharmacokinetics after oral administration in rats; format: in vivo; settings: rat, 100 mg/kg oral
Procedure, shortened: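 Male Sprague-Dawley rats, 8 weeks old, 250–300 g, n=4/group. Test compound given once at 100 mg/kg in 100% NEOBEE 1053 by oral gavage. Each sample added to 100 μL water with 0.1% EDTA, vortexed, stored at −80 °C, then processed and quantified by a previously reported method.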

[3] = test system: CB1 receptor; settings: cited from earlier work
[4] = test system: LPS-induced inflammatory pain; assay: LPS-induced inflammatory pain model; format: in vivo; settings: rat, 100 mg/kg oral, LPS intraplantar, 6-h time-course, n=4/group
[5] = target: T1, recombinant human sEH (Homo sapiens, UniProt P34913); assay: sEH inhibition assay; format: biochemical
T1 sequence (P34913 1-555): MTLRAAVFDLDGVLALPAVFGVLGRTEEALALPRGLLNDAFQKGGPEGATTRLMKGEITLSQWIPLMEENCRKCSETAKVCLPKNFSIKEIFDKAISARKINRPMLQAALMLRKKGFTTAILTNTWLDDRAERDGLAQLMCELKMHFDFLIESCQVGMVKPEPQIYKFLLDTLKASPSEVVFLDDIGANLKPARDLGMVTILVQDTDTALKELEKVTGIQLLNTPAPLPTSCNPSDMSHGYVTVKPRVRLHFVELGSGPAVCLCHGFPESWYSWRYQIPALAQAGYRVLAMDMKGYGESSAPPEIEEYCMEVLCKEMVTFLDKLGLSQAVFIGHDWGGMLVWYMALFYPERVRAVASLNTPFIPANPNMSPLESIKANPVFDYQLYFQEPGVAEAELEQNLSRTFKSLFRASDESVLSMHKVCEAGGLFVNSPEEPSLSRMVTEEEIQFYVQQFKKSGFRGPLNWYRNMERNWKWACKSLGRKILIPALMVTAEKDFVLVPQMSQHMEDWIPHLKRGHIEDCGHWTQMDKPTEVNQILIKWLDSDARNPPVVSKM
Procedure, shortened: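 Fluorescence assay on recombinant human sEH, test compound in serial dilution. Substrate MNPC at 5 μM final is hydrolysed to fluorescent 6-methoxynaphthaldehyde, read at λex 330 nm and λem 465 nm. IC50 determined in triplicate and the mean reported. Reference inhibitor t-TUCB run in parallel to validate the assay.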

SMILES | IC50 [1] [µM] | also measured
CCCCCCCCCCCCCCCC(=O)NCc1ccccc1 [Compound 1, N-benzylpalmitamide] | > 100 | –
CCCCCCCCCCCCCCCCCC(=O)NCc1ccccc1 [Compound 2, N-Benzyloctadecanamide] | > 100 | –
CCCCCCCC/C=C\CCCCCCCC(=O)NCc1ccccc1 [Compound 3, N-Benzyloctadec-9Z-enamide] | 16.7 | –
CCCCC/C=C\C/C=C\CCCCCCCC(=O)NCc1ccccc1 [Compound 4, N-Benzyloctadeca-9Z,12Z-dienamide] | 10.8 | time at which concentration peaked in the blood [2]: ≤ 3 h; binding to the CB1 receptor [3]: selectively bind; paw withdrawal thresholds (pain relief) relative to vehicle control ([4]; 100 mg/kg): significantly increased; also recorded: efficacious
CC/C=C\C/C=C\C/C=C\CCCCCCCC(=O)NCc1ccccc1 [Compound 5, N-Benzyloctadeca-9Z,12Z,15Z-trienamide] | 41.8 | paw withdrawal thresholds (pain relief) relative to vehicle control [4]: not significant
CCCCCCCC/C=C\CCCCCCCC(=O)NCc1cccc(OC)c1 [Compound 10, N-(3-Methoxybenzyl)octadec-9Z-enamide] | 11 | –
CCCCC/C=C\C/C=C\CCCCCCCC(=O)NCc1cccc(OC)c1 [Compound 11, N-(3-Methoxybenzyl)octadeca-9Z,12Z-dienamide] | 10.3 | –
CC/C=C\C/C=C\C/C=C\CCCCCCCC(=O)NCc1cccc(OC)c1 [Compound 12, N-(3-Methoxybenzyl)octadeca-9Z,12Z,15Z-trienamide] | 13.7 | –
CCCCC/C=C\C/C=C\CCCCCCCC(=O)NCCc1ccccc1 [Compound 18, N-Phenethyloctadeca-9Z,12Z-dienamide] | – | IC50 [5]: 0.028 µM
